Measurements from ChEMBL document CHEMBL1159121, “Synthesis, in vitro structure-activity relationship, and in vivo studies of 2-arylthiazolidine-4-carboxylic acid amides as anticancer agents” (Bioorg Med Chem, 2010).

Legend:
A549 = experiment: Growth inhibition of human A549 cells; format: functional
A-375 = experiment: Antiproliferative activity against human A375 cells after 48 hrs by SRB assay; format: functional, cell-based; conditions: A-375, 48 h
Procedure, shortened: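 Melanoma lines and control fibroblasts grown at 37 °C, 5% CO2, then exposed to a wide concentration range for 48 h in round-bottom 96-well plates. Fixed with 10% TCA, stained with SRB, protein read at 560 nm. IC50 (50% growth inhibition versus untreated) obtained by nonlinear regression.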

Compound	GI50 (A549) [µM]	TGI (A549) [µM]	CC50 (A549; read-out: LC50 (the source's name)) [µM]	IC50 (A-375) [µM]
CCCCCCCCCCCCCCCCNC(=O)[C@@H]1CSC(c2ccc(NC(C)=O)cc2)N1 (mixture of isomers)	0.36	1.35	5.28	
CCCCCCCCCCCCCCCCCCNC(=O)[C@@H]1CSC(c2ccccc2)N1 (mixture of isomers)				15
